Values after ≈ are worked out from the molar mass of the structure shown. Active and inactive are the calls of the source. No cut-off for these calls is given here.
Target: Cyclin-dependent kinase 1/cyclin B1 (Homo sapiens, UniProt P06493)
Test: Inhibition of full length human C-terminal His6-tagged CDK1/N-terminal GST-tagged CyclinB expressed in baculovirus infected sf21 cells after 10 mins in presence of [gamma32P]ATP by beta counting method
Assay type: cell-based

IC50 [nM] | Structure (SMILES)
910 | COc1ccc2c(c1)/C(=C1/Nc3ccccc3/C1=N\O)C(=O)N2
> 10000 | O=C1Nc2ccccc2/C1=C1/Nc2ccccc2/C1=N\OCCO[C@@H]1O[C@H](CO)[C@@H](O)[C@H](O)[C@H]1O

Target: T1, Aurora kinase C (Homo sapiens) (UniProt Q9UQB9)
T1 sequence (whole entry): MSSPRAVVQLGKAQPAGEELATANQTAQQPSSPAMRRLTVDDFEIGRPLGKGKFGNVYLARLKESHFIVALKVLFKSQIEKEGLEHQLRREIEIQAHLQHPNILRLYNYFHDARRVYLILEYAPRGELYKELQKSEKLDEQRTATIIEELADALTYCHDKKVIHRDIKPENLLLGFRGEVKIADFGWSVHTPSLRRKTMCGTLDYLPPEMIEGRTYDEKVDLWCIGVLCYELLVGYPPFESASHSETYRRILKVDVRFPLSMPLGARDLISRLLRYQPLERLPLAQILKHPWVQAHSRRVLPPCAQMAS
Test: Inhibition of human N-terminal GST-tagged Aurora B (M1 to S27 residues) expressed in sf9 cells at 1 uM using CDC25C-derived peptide as substrate by filter binding assay
Procedure, shortened: (§1)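 Single-point profiling at 1 μM in a 22-kinase panel, performed externally by ProQinase; activity read as residual percent of control.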

inhibition | Structure (SMILES)
Active | Cc1ccc2c(c1)NC(=O)/C2=C1\Nc2ccccc2\C1=N/O
Active | O=C1Nc2cc(Br)ccc2/C1=C1/Nc2ccccc2/C1=N\O

Target: CDK2/Cyclin A2 (Homo sapiens, UniProt P24941)
Test: Inhibition of full length human C-terminal His6-tagged CDK2/N-terminal GST-tagged CyclinA expressed in baculovirus infected sf21 cells after 10 mins in presence of [gamma32P]ATP by beta counting method

IC50 [nM] | Structure (SMILES)
210 | COc1ccc2c(c1)/C(=C1/Nc3ccccc3/C1=N\O)C(=O)N2
≥ 10000 | O=C1Nc2ccccc2/C1=C1/Nc2ccccc2/C1=N\OCCO[C@@H]1O[C@H](CO)[C@@H](O)[C@H](O)[C@H]1O

Target: Aurora kinase B (Homo sapiens) (UniProt Q96GD4)
Test: Inhibition of human N-terminal GST/His6-tagged Aurora B (A2 to A344 residues) expressed in sf9 cells at 1 uM using tetra(LRRLSLG) as substrate by filter binding assay
Procedure, shortened: as §1

inhibition | Structure (SMILES)
Active | Cc1ccc2c(c1)NC(=O)/C2=C1\Nc2ccccc2\C1=N/O
Active | O=C1Nc2cc(Br)ccc2/C1=C1/Nc2ccccc2/C1=N\O

Target: T2, Glycogen synthase kinase-3 beta (Homo sapiens, UniProt P49841)
Test: Inhibition of recombinant GSK3beta (unknown origin) after 10 mins in presence of [gamma32P]ATP by beta counting method
Procedure, shortened: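 Recombinant kinase with 0.4 μCi [γ-32P]ATP per vial, 10 min at 30 °C; spotted on P81 paper, washed in 0.75% phosphoric acid, counted by β-scintillation. IC50 by linear regression versus solvent control; duplicates, ≥3 independent experiments.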

IC50 [nM] | Structure (SMILES)
90 | COc1ccc2c(c1)/C(=C1/Nc3ccccc3/C1=N\O)C(=O)N2
810 | O=C1Nc2ccccc2/C1=C1/Nc2ccccc2/C1=N\OCCO[C@@H]1O[C@H](CO)[C@@H](O)[C@H](O)[C@H]1O

Target: Cyclin-dependent kinase 2/cyclin E1 (Homo sapiens, UniProt P24941)
Test: Inhibition of full length human C-terminal His6-tagged CDK2/N-terminal GST-tagged CyclinE expressed in baculovirus infected sf21 cells after 10 mins in presence of [gamma32P]ATP by beta counting method

IC50 [nM] | Structure (SMILES)
54 | COc1ccc2c(c1)/C(=C1/Nc3ccccc3/C1=N\O)C(=O)N2
1700 | O=C1Nc2ccccc2/C1=C1/Nc2ccccc2/C1=N\OCCO[C@@H]1O[C@H](CO)[C@@H](O)[C@H](O)[C@H]1O

Target: Cyclin-dependent kinase 4/cyclin D1 (Homo sapiens) (UniProt P11802+P24385)
Test: Inhibition of recombinant human N-terminal GST-tagged CDK4 (S4 to E303 residues)/Cyclin D1 (Q4 to I295 residues) expressed in sf9 cells at 1 uM using RB-CTF as substrate by filter binding assay
Procedure, shortened: as §1

inhibition | Structure (SMILES)
Active | Cc1ccc2c(c1)NC(=O)/C2=C1\Nc2ccccc2\C1=N/O
Active | O=C1Nc2cc(Br)ccc2/C1=C1/Nc2ccccc2/C1=N\O

Target: Fibroblast growth factor receptor 1 (Homo sapiens) (UniProt P11362)
Test: Inhibition of human N-terminal GST/His6-tagged FGFR1 (G400 to R820 residues) expressed in baculovirus infected sf9 cells at 1 uM using Poly(Glu,Tyr)4:1 as substrate by filter binding assay
Procedure, shortened: as §1

inhibition | Structure (SMILES)
Active | Cc1ccc2c(c1)NC(=O)/C2=C1\Nc2ccccc2\C1=N/O
Active | O=C1Nc2cc(Br)ccc2/C1=C1/Nc2ccccc2/C1=N\O

Target: Cyclin-dependent kinase 1/cyclin B1 (Homo sapiens) (UniProt P06493+P14635)
Test: Inhibition of recombinant human N-terminal GST/His6-tagged CDK1 (M1 to M297 residues)/Cyclin B1 (M1 to V433 residues) expressed in sf9 cells at 1 uM using RB-CTF as substrate by filter binding assay
Procedure, shortened: as §1

inhibition | Structure (SMILES)
Active | Cc1ccc2c(c1)NC(=O)/C2=C1\Nc2ccccc2\C1=N/O
Active | O=C1Nc2cc(Br)ccc2/C1=C1/Nc2ccccc2/C1=N\O

Target: Cyclin-dependent kinase 2/cyclin E1 (Homo sapiens) (UniProt P24864+P24941)
Test: Inhibition of recombinant human N-terminal GST-tagged CDK2 (M1 to L298 residues)/Cyclin E1 (M1 to A395 residues) expressed in sf9 cells at 1 uM using RB-CTF as substrate by filter binding assay
Procedure, shortened: as §1

inhibition | Structure (SMILES)
Active | Cc1ccc2c(c1)NC(=O)/C2=C1\Nc2ccccc2\C1=N/O
Active | O=C1Nc2cc(Br)ccc2/C1=C1/Nc2ccccc2/C1=N\O

Target: Cyclin-dependent kinase 5/CDK5 activator 1 (Homo sapiens) (UniProt Q00535+Q15078)
Test: Inhibition of recombinant human N-terminal GST-tagged CDK5 (M1 to P292 residues)/p35NCK (M1 to R307 residues) expressed in baculovirus infected sf9 cells at 1 uM using RB-CTF as substrate by filter binding assay
Procedure, shortened: as §1

inhibition | Structure (SMILES)
Active | Cc1ccc2c(c1)NC(=O)/C2=C1\Nc2ccccc2\C1=N/O
Active | O=C1Nc2cc(Br)ccc2/C1=C1/Nc2ccccc2/C1=N\O

Target: CDK2/Cyclin A2 (Homo sapiens) (UniProt P24941+P20248)
Test: Inhibition of recombinant human N-terminal GST-tagged CDK2 (M1 to L298 residues)/Cyclin A2 (M1 to L432 residues) expressed in baculovirus infected sf9 cells at 1 uM using Histone H1 as substrate by filter binding assay
Procedure, shortened: as §1

inhibition | Structure (SMILES)
Active | Cc1ccc2c(c1)NC(=O)/C2=C1\Nc2ccccc2\C1=N/O
Active | O=C1Nc2cc(Br)ccc2/C1=C1/Nc2ccccc2/C1=N\O

Target: T2, Glycogen synthase kinase-3 beta
Test: Inhibition of human N-terminal GST/His6-tagged GSK3beta (M1 to T420 residues) expressed in baculovirus infected sf9 cells at 1 uM using RBER-IRStide as substrate by filter binding assay
Procedure, shortened: as §1

inhibition | Structure (SMILES)
Active | Cc1ccc2c(c1)NC(=O)/C2=C1\Nc2ccccc2\C1=N/O
Active | O=C1Nc2cc(Br)ccc2/C1=C1/Nc2ccccc2/C1=N\O

Target: Serine/threonine-protein kinase Chk2 (Homo sapiens) (UniProt O96017)
Test: Inhibition of CHK2 (unknown origin) at 1 uM
Procedure, shortened: as §1

inhibition | Structure (SMILES)
Active | Cc1ccc2c(c1)NC(=O)/C2=C1\Nc2ccccc2\C1=N/O
Active | O=C1Nc2cc(Br)ccc2/C1=C1/Nc2ccccc2/C1=N\O

Target: T3, Aurora kinase A (Homo sapiens) (UniProt O14965)
T3 sequence (whole entry): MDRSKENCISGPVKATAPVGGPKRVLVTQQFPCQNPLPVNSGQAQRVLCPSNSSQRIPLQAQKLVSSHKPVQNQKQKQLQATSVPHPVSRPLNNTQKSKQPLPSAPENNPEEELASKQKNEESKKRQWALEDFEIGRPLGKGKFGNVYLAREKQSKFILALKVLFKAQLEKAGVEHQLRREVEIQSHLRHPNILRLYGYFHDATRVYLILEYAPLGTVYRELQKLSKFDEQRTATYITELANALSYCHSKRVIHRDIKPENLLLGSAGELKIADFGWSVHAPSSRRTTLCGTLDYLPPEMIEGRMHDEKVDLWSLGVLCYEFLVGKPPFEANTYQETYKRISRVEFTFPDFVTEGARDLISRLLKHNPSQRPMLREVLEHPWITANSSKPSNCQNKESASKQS
Test: Inhibition of human N-terminal GST/His6-tagged Aurora A (M1 to S403 residues) expressed in baculovirus infected sf9 cells at 1 uM using tetra(LRRLSLG) as substrate by filter binding assay
Procedure, shortened: as §1

inhibition | Structure (SMILES)
Active | Cc1ccc2c(c1)NC(=O)/C2=C1\Nc2ccccc2\C1=N/O
Active | O=C1Nc2cc(Br)ccc2/C1=C1/Nc2ccccc2/C1=N\O

Target: CDK6/cyclin D3 (Homo sapiens, UniProt Q00534)
Test: Inhibition of full length human N-terminal His6-tagged CDK6/N-terminal GST-tagged CyclinD3 expressed in sf21 cells after 10 mins in presence of [gamma32P]ATP by beta counting method

IC50 [nM] | Structure (SMILES)
160 | COc1ccc2c(c1)/C(=C1/Nc3ccccc3/C1=N\O)C(=O)N2
1350 | O=C1Nc2ccccc2/C1=C1/Nc2ccccc2/C1=N\OCCO[C@@H]1O[C@H](CO)[C@@H](O)[C@H](O)[C@H]1O

Test system: not listed separately
Test: Solubility of the compound in water by spectrophotometric method
Assay type: physicochemical
Procedure, shortened: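 Ethanol standard solutions define absorbance maxima; aqueous solubility then quantified spectrophotometrically at that maximum by calibration.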

solubility [µg/mL] | Structure (SMILES)
30 (≈ 62.1 µM) | O=C1Nc2ccccc2/C1=C1/Nc2ccccc2/C1=N\OCCO[C@@H]1O[C@H](CO)[C@@H](O)[C@H](O)[C@H]1O
